The results in this text go back to ChEMBL document CHEMBL1158388, “Preparation of spermine conjugates with acidic retinoids with potent ribonuclease P inhibitory activity” (Eur J Med Chem, 2009).

Each structure is given as a SMILES string.

The nature of this experiment: Inhibition of Dictyostelium discoideum AX2 RNase P by double reciprocal plot. Put shortly:
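RNase P purified from D. discoideum wild-type cells; 37 °C reactions in buffer D (50 mM Tris/HCl pH 7.6, 10 mM NH4Cl, 5 mM MgCl2, 5 mM DTT) with 2–5 fmol in vitro labeled S. pombe pre-tRNASer transcript and 1.3 µg enzyme-fraction protein, 10% DMSO; stopped with formamide/EDTA dye. Ki from slopes of 1/v vs 1/[pre-tRNA] plots replotted against inhibitor concentration.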
Take `C/C(=C\c1ccc(C(=O)O)cc1)c1ccc2c(c1)C(C)(C)CCC2(C)C`: the Ki turned out to be 45 µM.

Consider `CC1=C(/C=C/C(C)=C/C=C/C(C)=C/C(=O)NCCCNCCCCNCCCN)C(C)(C)CCC1`, for which the affinity, expressed as Ki, was 2.4 µM.

As to `CC1=C(/C=C/C(C)=C/C=C/C(C)=C/C(=O)N(CCCN)CCCCN(CCCN)C(=O)/C=C(C)/C=C/C=C(C)/C=C/C2=C(C)CCCC2(C)C)C(C)(C)CCC1`, the Ki worked out at 1.1 µM.

In the case of `COc1cc(C)c(/C=C/C(C)=C/C=C/C(C)=C/C(=O)O)c(C)c1C` [ACITRETIN], affinity was put at a Ki of 8 µM.

In the case of `CCOC(=O)c1ccc(/C=C(\C)c2ccc3c(c2)C(C)(C)CCC3(C)C)cc1` [AROTINOID], the Ki turned out to be 4350 µM.

Take `CCS(=O)(=O)c1ccc(/C=C(\C)c2ccc3c(c2)C(C)(C)CCC3(C)C)cc1` [ETAROTENE]: the inhibition constant Ki was determined as 3600 µM.

Compound `CC1=C(/C=C/C(C)=C/C=C/C(C)=C\C(=O)O)C(C)(C)CCC1` [ISOTRETINOIN] came in with a Ki of 20 µM.

Compound `COc1cc(C)c(/C=C/C(C)=C/C=C/C(C)=C/C(=O)NCCCNCCCCNCCCN)c(C)c1C` [N1-Acitretinylspermine] had a Ki of 2.45 µM.

`CC1=C(/C=C/C(C)=C/C=C/C(C)=C/CO)C(C)(C)CCC1` [RETINOL] gave a Ki of 1480 µM.

`CC1=C(/C=C/C(C)=C/C=C/C(C)=C/C(=O)O)C(C)(C)CCC1` [TRETINOIN] came in with a Ki of 15 µM.
